Values belong to the compound of their own block, whether it stands above or below them. The source made the active and inactive calls. No cut-off for these calls is given here.
Legend:
[1] = Antiproliferative activity against human MRC5 cells in presence of 5% Co2 incubated for 69 hrs followed by resazurin addition further incubated for 4 hrs; format: toxicity, cell-based
[2] = Metabolic stability in CD1 mouse liver microsomes assessed as intrinsic clearance by UPLC-MS/MS analysis; format: ADME
Procedure, shortened: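 Compound at 0.5 μM incubated with female CD1 mouse liver microsomes (0.5 mg mL-1, 50 mM potassium phosphate pH 7.4). Reaction started with excess NADPH. Aliquots taken at 0, 3, 6, 9, 15, 30 min and quenched in acetonitrile with internal standard, then analysed by UPLC-MS/MS.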

[3] = Kinetic aqueous solubility of the compound in DMSO by laser nephelometry; format: physicochemical; conditions: read-out: Kinetic_solubility
[4] = Free Cmax in NMRI mouse at 100 mg/kg, ip by UPLC-MS/MS analysis; format: ADME, organism-based; conditions: in vivo
[5] = Cmax in NMRI mouse at 100 mg/kg, ip by UPLC-MS/MS analysis; format: ADME, organism-based; design: dose 100 mg/kg, route ip; conditions: in vivo
[6] = Free Cmax in NMRI mouse at 50 mg/kg, ip by UPLC-MS/MS analysis; format: ADME, organism-based; conditions: in vivo
[7] = system: Trypanosoma brucei brucei; test: Antiparasitic activity against Trypanosoma brucei brucei S427 injected in Sprague-Dawley rat assessed as cure by measuring reduction in parasitemia at 100 mg/kg, po twice daily for 4 days by stage I efficacy study; format: functional, organism-based; conditions: time 4.0 day
[8] = AUC in NMRI mouse at 50 mg/kg, ip by UPLC-MS/MS analysis; format: ADME, organism-based; design: dose 50 mg/kg, route ip; conditions: in vivo
[9] = AUC in Sprague-Dawley rat at 10 mg/kg, po by UPLC-MS/MS analysis; format: ADME, organism-based; design: dose 10 mg/kg, route po; conditions: in vivo
Procedure, shortened: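 Oral gavage at 10 mg kg-1 free base in 10% DMSO/40% PEG400/50% water, 5 mL kg-1, to female NMRI mice (n = 3) or Sprague-Dawley rats. Blood drawn at 5, 15, 30 min and 1, 2, 4, 6, 8 h, mixed with two volumes of water, measured by UPLC-MS/MS. Parameters taken from the mean blood concentration–time curve.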

[10] = Cmax in NMRI mouse at 50 mg/kg, ip by UPLC-MS/MS analysis; format: ADME, organism-based; design: dose 50 mg/kg, route ip; conditions: in vivo
[11] = system: Trypanosoma brucei brucei; test: Antiparasitic activity against Trypanosoma brucei brucei S427 injected in NMRI mouse assessed as cure by measuring reduction in parasitemia at 100 mg/kg, for 4 days by stage I efficacy study; conditions: time 4.0 day
[12] = Free Cmax in Sprague-Dawley rat at 10 mg/kg, po by UPLC-MS/MS analysis; format: ADME, organism-based; conditions: in vivo
[13] = Metabolic stability in human liver microsomes assessed as intrinsic clearance by UPLC-MS/MS analysis; format: ADME
[14] = Tmax in NMRI mouse at 50 mg/kg, ip by UPLC-MS/MS analysis; format: ADME, organism-based; conditions: in vivo
[15] = Selectivity index, ratio of EC50 for human MRC-5 cells to EC50 for bloodstream-form Trypanosoma brucei; format: toxicity; conditions: read-out: Selectivity Index
Trypanosoma brucei [16] = test: Antiparasitic activity against bloodstream-form Trypanosoma brucei in presence of 5% Co2 incubated for 69 hrs followed by resazurin addition further incubated for 4 hrs; format: functional, organism-based
Trypanosoma brucei [17] = test: Antiparasitic activity against bloodstream-stage Trypanosoma brucei measured after 73 hrs by resazurin assay; format: functional, organism-based
[18] = Selectivity ratio of IC50 for inhibition of Trypanosoma brucei GSK3 to EC50 for antiparasitic activity against bloodstream-stage Trypanosoma brucei; format: toxicity

SMILES: Nc1nc(Nc2ccc(F)c(F)c2)sc1C(=O)COC1CCC1
EC50 at 69 h [1]: 50 µM | CLH [2]: 9 mL/min/g

SMILES: Nc1nc(Nc2ccc(F)c(F)c2)sc1C(=O)COC(CF)CF
EC50 at 69 h [1]: 50 µM

SMILES: CC(C)OCCC(=O)c1sc(Nc2ccc(F)c(F)c2)nc1N
EC50 at 69 h [1]: 50 µM

SMILES: Nc1nc(Nc2ccc(F)c(F)c2)sc1C(=O)CCN1CCOCC1
CLH [2]: 1.2 mL/min/g

SMILES: CCOCC(=O)c1sc(Nc2ccc(F)c(F)c2)nc1N
EC50 at 69 h [1]: 50 µM

SMILES: Nc1nc(NC2CCCCC2)sc1C(=O)c1ccc(C(F)(F)F)cc1
CLH [2]: 1.4 mL/min/g

SMILES: C[C@@H]1CN(CC(=O)c2sc(Nc3ccc(F)c(F)c3)nc2N)C[C@H](C)O1
EC50 at 69 h [1]: 50 µM | CLH [2]: 8.1 mL/min/g | selectivity ratio [15]: 1000 | EC50 (Trypanosoma brucei [16]): 0.05 µM

SMILES: Nc1nc(Nc2ccccc2)sc1C(=O)c1ccccc1
CLH [2]: 12 mL/min/g | CLH [13]: < 0.5 mL/min/g

SMILES: Nc1nc(NC2CCCCC2)sc1C(=O)c1ccc(F)c(F)c1
CLH [2]: 12 mL/min/g

SMILES: CC(C)(C)CC(=O)c1sc(Nc2ccc(F)c(F)c2)nc1N
CLH [2]: 4.6 mL/min/g

SMILES: Nc1nc(NC2CCCCC2)sc1C(=O)C1CCCCC1
CLH [2]: 8.9 mL/min/g

SMILES: CC(C)CC(=O)c1sc(Nc2ccc(F)cc2)nc1N
CLH [2]: 8 mL/min/g

SMILES: CC(C)CC(=O)c1sc(Nc2ccc(F)c(F)c2)nc1N
CLH [2]: 5.9 mL/min/g | CLH [13]: 3.2 mL/min/g

SMILES: CC(C)(C)OCC(=O)c1sc(Nc2ccc(F)c(F)c2)nc1N
EC50 at 69 h [1]: 50 µM

SMILES: Nc1nc(Nc2ccccc2)sc1C(=O)c1ccc(F)cc1
CLH [2]: 7.3 mL/min/g

SMILES: CC(C)(C)C(=O)c1sc(NC2CCCCC2)nc1N
CLH [2]: 2.5 mL/min/g | EC50 (Trypanosoma brucei [17]): 0.26 µM | Ratio IC50/EC50 [18]: 70

SMILES: Nc1nc(NC2CCCCC2)sc1C(=O)c1c(Cl)cccc1Cl
CLH [2]: 4.1 mL/min/g

SMILES: Nc1nc(Nc2ccc(F)c(F)c2)sc1C(=O)COC1CC(F)(F)C1(F)F (stereo unspecified)
CLH [2]: 5.2 mL/min/g

SMILES: CC(OCC(=O)c1sc(Nc2ccc(F)c(F)c2)nc1N)C(F)(F)F (stereo unspecified)
EC50 at 69 h [1]: 50 µM | CLH [2]: 7.4 mL/min/g

SMILES: CC(OCC(=O)c1sc(Nc2ccc(C(F)(F)F)nc2)nc1N)C(F)(F)F (stereo unspecified)
EC50 at 69 h [1]: 50 µM

SMILES: Nc1nc(Nc2ccc(F)c(F)c2)sc1C(=O)CN1C[C@H]2CC[C@@H](C1)O2
EC50 at 69 h [1]: 50 µM | CLH [2]: 8.8 mL/min/g

More lines, main results first:

CLH [2]: 9.7 mL/min/g
SMILES: Nc1nc(NC2CCCCC2)sc1C(=O)c1ccccc1F
EC50 at 69 h [1]: 2 µM

CLH [2]: 3.6 mL/min/g
SMILES: Nc1nc(NC2CCCCC2)sc1C(=O)c1cc(F)cc(F)c1

CLH [2]: 4.1 mL/min/g
SMILES: Nc1nc(NC2CCCCC2)sc1C(=O)c1ccncc1

CLH [2]: 9 mL/min/g | solubility kinetic [3]: > 100 µg/mL
SMILES: COc1ccc(Nc2nc(N)c(C(=O)COC(C)C(F)(F)F)s2)cn1 (stereo unspecified)
EC50 at 69 h [1]: 50 µM

CLH [2]: 5.2 mL/min/g
SMILES: CC1CCCN1CC(=O)c1sc(Nc2ccc(F)c(F)c2)nc1N (stereo unspecified)
EC50 at 69 h [1]: 50 µM

CLH [2]: 1.8 mL/min/g
SMILES: Nc1nc(NC2CCCC(O)C2)sc1C(=O)c1c(F)cccc1F (stereo unspecified)

fCmax [4]: 5200 ng/mL | Cmax [5]: 36000 ng/mL | fCmax [6]: 2600 ng/mL | CLH [2]: 2.2 mL/min/g | AUC [8]: 1900 µg·h/mL | AUC [9]: 470 µg·h/mL | Cmax [10]: 18000 ng/mL | fCmax [12]: 195 ng/mL | CLH [13]: < 0.5 mL/min/g | Tmax [14]: 30 min
SMILES: CC(C)(O)CC(=O)c1sc(Nc2ccc(F)c(F)c2)nc1N
Activity [7]: inactive | Activity [11]: inactive

CLH [2]: 4.7 mL/min/g
SMILES: Nc1nc(Nc2ccc(F)c(F)c2)sc1C(=O)CN1CCOCC1
EC50 at 69 h [1]: 50 µM | selectivity ratio [15]: 2000

CLH [2]: 5 mL/min/g | solubility kinetic [3]: > 100 µg/mL
SMILES: CC(OCC(=O)c1sc(Nc2ccc3c(c2)OC(F)(F)O3)nc1N)C(F)(F)F (stereo unspecified)
EC50 at 69 h [1]: 50 µM

CLH [2]: 7.7 mL/min/g
SMILES: Nc1nc(Nc2ccc(F)c(F)c2)sc1C(=O)CN1CCCCC1

CLH [2]: 2.1 mL/min/g
SMILES: Nc1nc(Nc2ccc(F)c(F)c2)sc1C(=O)CN1CCCC1

CLH [2]: 33 mL/min/g
SMILES: Nc1nc(Nc2ccc(F)c(F)c2)sc1C(=O)CN1CCCC(F)(F)C1

solubility kinetic [3]: > 100 µg/mL | EC50 (Trypanosoma brucei [16]): 0.02 µM
SMILES: CC(OCC(=O)c1sc(Nc2cccc(OC(F)F)c2)nc1N)C(F)(F)F (stereo unspecified)
EC50 at 69 h [1]: 50 µM | selectivity ratio [15]: 2500

CLH [2]: 21 mL/min/g
SMILES: Nc1nc(NC2CCCCC2)sc1C(=O)C1CCC1
selectivity ratio [15]: 5

CLH [2]: 4.9 mL/min/g
SMILES: Nc1nc(NC2CCCCC2)sc1C(=O)c1ccc(F)cc1

CLH [2]: 9.3 mL/min/g
SMILES: CC(C)OCC(=O)c1sc(Nc2ccc(F)c(F)c2)nc1N
EC50 at 69 h [1]: 50 µM

CLH [2]: 9.3 mL/min/g
SMILES: Nc1nc(Nc2ccc(F)c(F)c2)sc1C(=O)CN1CCC(F)(F)CC1

CLH [2]: 5.3 mL/min/g | solubility kinetic [3]: > 100 µg/mL
SMILES: CC(OCC(=O)c1sc(Nc2ccc(Cl)cc2)nc1N)C(F)(F)F (stereo unspecified)
EC50 at 69 h [1]: 50 µM

CLH [2]: 6.1 mL/min/g
SMILES: COC(C)(C)CC(=O)c1sc(Nc2ccc(F)c(F)c2)nc1N
EC50 at 69 h [1]: 50 µM

CLH [2]: 15 mL/min/g
SMILES: O=C(c1cnc(NC2CCCCC2)s1)C1CCCCC1

CLH [2]: 3.8 mL/min/g
SMILES: COC(C)(C)C(=O)c1sc(NC2CCCCC2)nc1N

CLH [2]: 4.1 mL/min/g
SMILES: Nc1nc(Nc2ccc(F)c(F)c2)sc1C(=O)CN1C[C@@H]2C[C@H]1CO2
EC50 at 69 h [1]: 50 µM

CLH [2]: 2.3 mL/min/g | solubility kinetic [3]: > 100 µg/mL
SMILES: CC(OCC(=O)c1sc(Nc2ccc(C(F)(F)F)cc2)nc1N)C(F)(F)F (stereo unspecified)

CLH [2]: 6.5 mL/min/g
SMILES: Nc1nc(NC2CCCCC2)sc1C(=O)c1ccc(F)cc1F

CLH [2]: 0.5 mL/min/g
SMILES: CC(C)C(=O)c1sc(NC2CCCCC2)nc1N

CLH [2]: 26 mL/min/g
SMILES: Nc1nc(Nc2ccc(F)c(F)c2)sc1C(=O)CN1CCCC1C(F)(F)F (stereo unspecified)

CLH [2]: 10.8 mL/min/g
SMILES: CC(OCC(=O)c1sc(Nc2ccn(C)n2)nc1N)C(F)(F)F (stereo unspecified)

CLH [2]: 14 mL/min/g
SMILES: Nc1nc(NC2CCCCC2)sc1C(=O)c1ccccc1C(F)(F)F

CLH [2]: 2.9 mL/min/g | CLH [13]: 0.8 mL/min/g
SMILES: Nc1nc(NC2CCCCC2)sc1C(=O)c1ccc(OC(F)F)cc1
selectivity ratio [15]: 267

Source: ChEMBL document CHEMBL5346944, “Development of a 2,4-Diaminothiazole Series for the Treatment of Human African Trypanosomiasis Highlights the Importance of Static-Cidal Screening of Analogues” (J Med Chem, 2023)
